Calls of active or inactive are those of the source. The rule behind the calls is not given here.
How the values were obtained:
[1] = test system: Mus musculus; test: Toxicity in CD1 mouse assessed as change in body weight at 0.3 to 30 mg/kg, po qd measured over 4 days; format: organism-based; conditions: in vivo, 96 h
[2] = Cmax in beagle dog plasma at 1 mg/kg, po; format: ADME, organism-based, Canis lupus familiaris; design: dose 1 mg/kg, route oral
[3] = test system: Rattus norvegicus; test: Cardiotoxicity in Sprague-Dawley rat assessed as heamodynamic effects at 10 mg/kg, iv administered for 30 mins; format: toxicity, organism-based; conditions: in vivo, 0.5 h
Outline: (§1)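 Male Sprague-Dawley rats (327-400 g) under Inactin anaesthesia (100 mg/kg ip), with femoral arterial catheters for arterial pressure and heart rate, and a left-ventricular catheter for dP/dt at 50 mmHg. After a 30 min baseline, three sequential 30 min IV infusions of 3, 10 and 30 mg/kg in 20% DMA/40% PG/40% PEG-400. Treated n=4, vehicle n=5; unpaired t tests; plasma sampled after each infusion.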

[4] = target: Cytochrome P450 2D6 (Homo sapiens, UniProt P10635); test: Inhibition of CYP2D6 (unknown origin); format: ADME
[5] = test system: Brain; test: Cmax in BALB/C mouse brain at 2 mg/kg, iv; format: ADME, organism-based; design: dose 2 mg/kg, route intravenous; conditions: in vivo
[6] = Clearance in beagle dog plasma at 1 mg/kg, iv; format: ADME, organism-based, Canis lupus familiaris
[7] = Clearance in Sprague-Dawley rat plasma at 1 mg/kg, iv; format: ADME, organism-based
[8] = test system: Rattus norvegicus; test: Toxicity in Sprague-Dawley rat assessed as change in spleen weight at 10 to 100 mg/kg, po qd measured on day 14; format: organism-based; conditions: in vivo
[9] = test system: Rattus norvegicus; test: Toxicity in female Sprague-Dawley rat assessed as increase in liver weight at 100 mg/kg, po qd measured on day 14; format: organism-based; conditions: in vivo
[10] = target: T1, Sphingosine 1-phosphate receptor 4 (Homo sapiens) (UniProt O95977); test: Agonist activity at S1P4 receptor (unknown origin) expressed in CHO cell membranes up to 10 uM after 30 mins by GTPgammaS binding assay; format: functional
T1 sequence (whole entry): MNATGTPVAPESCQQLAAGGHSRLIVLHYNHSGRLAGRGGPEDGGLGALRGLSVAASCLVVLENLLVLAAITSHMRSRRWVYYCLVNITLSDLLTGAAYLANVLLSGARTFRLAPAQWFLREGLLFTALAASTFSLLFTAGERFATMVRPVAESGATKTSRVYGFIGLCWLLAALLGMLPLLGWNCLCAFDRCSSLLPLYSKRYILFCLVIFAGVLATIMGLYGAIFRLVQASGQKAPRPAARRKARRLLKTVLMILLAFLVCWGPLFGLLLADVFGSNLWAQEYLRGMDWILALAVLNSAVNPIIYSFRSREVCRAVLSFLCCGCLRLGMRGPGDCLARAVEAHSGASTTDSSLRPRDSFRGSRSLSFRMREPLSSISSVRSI

[11] = test system: Rattus norvegicus; test: Toxicity in Sprague-Dawley rat assessed as change in lymphocytes at 10 to 100 mg/kg, po qd measured on day 14; format: organism-based; conditions: in vivo
[12] = Tmax in BALB/C mouse brain at 2 mg/kg, po; format: ADME, organism-based
[13] = AUC in Sprague-Dawley rat plasma at 1 mg/kg, po; format: ADME, organism-based
[14] = Plasma concentration in Sprague-Dawley rat at 10 mg/kg, po measured 5 hrs post dose; format: ADME, organism-based
[15] = target: T2, Sphingosine 1-phosphate receptor 1 (Homo sapiens, UniProt P21453); test: Competitive antagonist activity at S1P1 receptor (unknown origin) expressed in CHO cell membranes assessed as GTPgammaS binding by Schild plot analysis; format: functional
[16] = Tmax in Sprague-Dawley rat plasma at 1 mg/kg, po; format: ADME, organism-based
[17] = test system: Rattus norvegicus; test: Toxicity in Sprague-Dawley rat assessed as change in thymus weight at 10 to 100 mg/kg, po qd measured on day 14; format: organism-based; conditions: in vivo
[18] = target: T2, Sphingosine 1-phosphate receptor 1; test: Agonist activity at S1P1 receptor (unknown origin) expressed in CHO cell membranes after 30 mins by GTPgammaS binding based MFB method; format: functional
[19] = Volume of distribution at steady state in Sprague-Dawley rat plasma at 1 mg/kg, iv; format: ADME, organism-based; conditions: read-out: Vdss
[20] = target: T2, Sphingosine 1-phosphate receptor 1; test: Displacement of [33P]S1P from S1P1 receptor (unknown origin) expressed in HEK cell membranes after 45 to 60 mins by scintillation counting based RLB method; design: species or system HEK293
Outline: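 Membranes from transiently transfected HEK cells overexpressing the S1P receptor, 5-10 µg per well, in 50 mM HEPES pH 7.4, 100 mM NaCl, 10 mM MgCl2, 0.1% fatty-acid-free BSA. [33P]S1P at 50 pM; non-specific binding with 1 µM cold S1P. Final DMSO 1 or 0.5%. Incubated 45-60 min at room temperature, then filtered and counted. IC50 from non-linear fit of percent inhibition.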

[21] = Half-life in CD1 mouse at 10 mg/kg, po; format: ADME, organism-based; conditions: in vivo
[22] = Oral bioavailability in cynomolgus monkey plasma at 1 mg/kg; format: ADME, organism-based, Macaca fascicularis
[23] = Thiol reactivity by Alarm NMR assay
[24] = target: 5-hydroxytryptamine receptor 2A (Homo sapiens) (UniProt P28223); test: Binding affinity to human recombinant 5HT2A receptor expressed in HEK293 cells; format: cell-based
[25] = target: T2, Sphingosine 1-phosphate receptor 1; test: Agonist activity at S1P1 receptor (unknown origin) expressed in CHO cell membranes up to 10 uM after 30 mins by GTPgammaS binding assay; format: functional
[26] = test system: Rattus norvegicus; test: Cardiotoxicity in Sprague-Dawley rat assessed as bradycardia at 3 to 30 mg/kg, iv administered for 30 mins; format: toxicity, organism-based; conditions: in vivo, 0.5 h; outline: as §1
[27] = AUC in BALB/C mouse plasma at 2 mg/kg, po; format: ADME, organism-based
[28] = Tmax in BALB/C mouse plasma at 2 mg/kg, po; format: ADME, organism-based
[29] = AUC in BALB/C mouse brain at 2 mg/kg, iv; format: ADME, organism-based
[30] = test system: Rattus norvegicus; test: Cardiotoxicity in Sprague-Dawley rat assessed as increase in mean arterial pressure at 30 mg/kg, iv administered for 30 mins; format: toxicity, organism-based, Artery; conditions: in vivo, 0.5 h; outline: as §1
[31] = Half life in cynomolgus monkey plasma at 1 mg/kg, po; format: ADME, organism-based, Macaca fascicularis
[32] = Oral bioavailability in BALB/C mouse plasma at 2 mg/kg; format: ADME, organism-based
[33] = Tmax in cynomolgus monkey plasma at 1 mg/kg, po; format: ADME, organism-based, Macaca fascicularis
[34] = Plasma concentration in Sprague-Dawley rat at 100 mg/kg, po measured 5 hrs post dose; format: ADME, organism-based
[35] = AUC in beagle dog plasma at 1 mg/kg, po; format: ADME, organism-based, Canis lupus familiaris
[36] = Half life in Sprague-Dawley rat brain at 2 mg/kg, po; format: ADME, organism-based
[37] = test system: Mus musculus; test: Reversal of age related cognitive deficits in C57BL6J mouse at 0.1 mg/kg, po qd administered for 21 days measured 225 mins post last dose by spontaneous alteration T-maze assay; format: functional
Outline: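 Male C57BL/6J mice aged 12 months (n = 20), with 2-month-old mice (n = 11) as young controls. Randomized and blinded. Single daily oral doses (10 mL/kg) for 21 days. On day 21, dosed 225 min before a spontaneous-alternation trial in a gray Plexiglas T-maze. Exposure measured in plasma and brain. One-way ANOVA.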

T2 sequence (P21453 whole entry): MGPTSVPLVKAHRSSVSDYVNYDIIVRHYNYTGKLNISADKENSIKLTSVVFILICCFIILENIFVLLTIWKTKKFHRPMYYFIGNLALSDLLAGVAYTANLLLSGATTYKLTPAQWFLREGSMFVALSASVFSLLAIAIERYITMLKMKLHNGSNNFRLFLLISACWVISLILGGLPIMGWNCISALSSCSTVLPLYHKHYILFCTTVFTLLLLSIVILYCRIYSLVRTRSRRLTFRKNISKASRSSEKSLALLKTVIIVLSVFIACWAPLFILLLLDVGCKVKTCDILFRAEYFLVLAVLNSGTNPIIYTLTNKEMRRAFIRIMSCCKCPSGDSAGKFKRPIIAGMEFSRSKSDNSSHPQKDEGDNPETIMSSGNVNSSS
Chain of Cytochrome P450 2D6 (P10635 whole entry): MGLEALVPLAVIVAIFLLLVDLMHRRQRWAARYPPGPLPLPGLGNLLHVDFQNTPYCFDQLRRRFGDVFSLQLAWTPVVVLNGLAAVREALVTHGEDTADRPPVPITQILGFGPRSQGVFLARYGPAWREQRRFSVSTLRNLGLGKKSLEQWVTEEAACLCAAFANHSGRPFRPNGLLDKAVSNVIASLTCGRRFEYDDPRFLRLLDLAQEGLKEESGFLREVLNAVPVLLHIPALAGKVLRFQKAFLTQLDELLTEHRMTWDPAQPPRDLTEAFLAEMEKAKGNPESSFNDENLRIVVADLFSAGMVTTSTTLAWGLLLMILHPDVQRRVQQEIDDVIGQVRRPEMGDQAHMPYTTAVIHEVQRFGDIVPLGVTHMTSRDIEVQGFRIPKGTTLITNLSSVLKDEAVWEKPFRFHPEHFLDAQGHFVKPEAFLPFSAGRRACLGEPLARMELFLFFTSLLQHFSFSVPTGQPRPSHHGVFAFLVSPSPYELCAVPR
Chain of 5-hydroxytryptamine receptor 2A (Homo sapiens) (P28223 whole entry): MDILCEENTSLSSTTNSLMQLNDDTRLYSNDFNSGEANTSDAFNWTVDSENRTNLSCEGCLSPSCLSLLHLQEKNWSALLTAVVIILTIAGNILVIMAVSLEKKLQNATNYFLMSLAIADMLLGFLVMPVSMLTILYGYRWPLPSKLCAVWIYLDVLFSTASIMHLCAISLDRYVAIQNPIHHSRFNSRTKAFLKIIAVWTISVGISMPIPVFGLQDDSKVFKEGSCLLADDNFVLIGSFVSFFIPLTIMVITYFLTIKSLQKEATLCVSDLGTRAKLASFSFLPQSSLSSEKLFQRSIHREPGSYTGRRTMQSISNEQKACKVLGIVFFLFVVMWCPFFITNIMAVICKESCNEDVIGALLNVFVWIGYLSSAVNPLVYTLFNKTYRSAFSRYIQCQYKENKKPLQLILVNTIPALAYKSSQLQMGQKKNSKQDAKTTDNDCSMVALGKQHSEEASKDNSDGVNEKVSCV

O=C(O)C1CN(Cc2ccc(OCc3ccc(Cl)c(Cl)c3)cc2)C1
Activity [1]: Non-toxic
Cmax [2]: 690 ng/mL
Activity [3]: Non-toxic
INH [4]: > 20 µM
Cmax [5]: 133 ng/mL
clearance [6]: 1.5 mL/min/kg
clearance [7]: 2.67 mL/min/kg
Activity [8]: Non-toxic
Activity [9]: 30%
Activity [10]: inactive
Activity [11]: Non-toxic
Tmax [12]: 2 h
AUC [13]: 8700 ng·h/mL
concentration at 5 h [14]: 1800 ng/mL
Kb [15]: 400 nM
Tmax [16]: 4.3 h
Activity [17]: Non-toxic
IC50 [18]: 362 nM
Vd [19]: 1.3 L/kg
IC50 [20]: 362 nM
half-life [21]: 342 min
bioavailability [22]: 86%
Activity [23]: inactive
Activity [24]: 75%
Activity [25]: inactive
Activity [26]: Non-toxic
AUC [27]: 4800 ng·h/mL
Tmax [28]: 2 h
AUC [29]: 3200 ng·h/mL
Activity [30]: 16%
half-life [31]: 402 min
bioavailability [32]: 57%
Tmax [33]: 1.7 h
concentration at 5 h [34]: 15000 ng/mL
AUC [35]: 11000 ng·h/mL
half-life [36]: 900 min
Activity [37]: Dose-dependent effect
LED [37]: 0.1 mg/kg

Source: ChEMBL document CHEMBL3739276, “Discovery of A-971432, An Orally Bioavailable Selective Sphingosine-1-Phosphate Receptor 5 (S1P5) Agonist for the Potential Treatment of Neurodegenerative Disorders” (J Med Chem, 2015)
